Screening results: PubChem, several laboratories
In the library only some 2.3% were active in any assay of this set; here they are far more common.
ROMK mod: modulators of human ROMK potassium channel; B-score at 10 µM; Tet-inducible ROMK, thallium flux fluorescence; actives lie on both sides; P48048; actives 2% (n = 130,000); AID 1918;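 active means signal ratio slope over the read window, or its plate-corrected B-score, at least 3 SD from the plate mean, either direction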;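 further: B-score of the F/F0 ratio slope over 7 to 12 s after thallium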
ABCG2 block: blocks JC-1 efflux by human ABCG2 transporter; IgMXP3 cells, flow cytometry; actives 0.1% (n = 190,000); inhibition, % at 6.6 µM; Q9UNQ0;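 active means inhibition above 80%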;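 further: 0% = DMSO and 100% = nicardipine control wells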
Target sequence (Q9UNQ0 whole entry, looked up): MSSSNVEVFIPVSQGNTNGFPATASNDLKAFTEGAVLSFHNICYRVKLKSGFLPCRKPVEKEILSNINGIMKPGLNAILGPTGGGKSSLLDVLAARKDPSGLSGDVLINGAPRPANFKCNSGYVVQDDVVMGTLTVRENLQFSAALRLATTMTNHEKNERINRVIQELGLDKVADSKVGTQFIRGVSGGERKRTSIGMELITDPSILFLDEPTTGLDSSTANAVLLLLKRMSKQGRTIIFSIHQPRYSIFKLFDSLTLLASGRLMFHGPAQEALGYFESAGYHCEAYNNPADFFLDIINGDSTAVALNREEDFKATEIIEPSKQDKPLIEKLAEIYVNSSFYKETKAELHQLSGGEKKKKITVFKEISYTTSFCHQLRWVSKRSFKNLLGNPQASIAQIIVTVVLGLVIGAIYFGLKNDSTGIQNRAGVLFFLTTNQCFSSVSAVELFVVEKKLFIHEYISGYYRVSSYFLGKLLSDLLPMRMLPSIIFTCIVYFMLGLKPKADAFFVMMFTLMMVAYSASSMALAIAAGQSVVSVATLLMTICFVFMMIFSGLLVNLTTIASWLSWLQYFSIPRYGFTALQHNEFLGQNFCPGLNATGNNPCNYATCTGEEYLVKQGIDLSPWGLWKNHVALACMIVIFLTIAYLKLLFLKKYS
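Times: 10 min at 25 °C | Test system: Two drug-resistant human cell lines, ABCG2 and ABCB1 | Quantity: 3 million cells/mL final, two lines in 1:1 ratio | Signal: Flow cytometry, 530 nm JC-1 signal | Dosing: Compound at 6.6 µM | Controls: Nicardipine and DMSO wells | Reagent: JC-1 as fluorescent efflux pump substrate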
sdo1 growth: restores growth of sdo1-depleted yeast; S. cerevisiae sdo1-depleted JHY4D growth rescue, OD600 30 h; stronger effect = higher value; pdr5 snq2 efflux-pump mutant strain; z-score at 10 µM; actives 0.21% (n = 140,000); AID 817;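 active means z-score above 3 at both the 24 hr and the 30 hr optical density reads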;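 further: z-score against mean and SD of all compound wells on the same plate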
Ins promoter up: MIN6 insulin promoter up-regulation; MIN6 insulin promoter-GFP reporter, high-content imaging; stronger effect = higher value; z-score at 5 µM; actives 0.3% (n = 190,000);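 active means z-score above 3 at 5 µM with at least 500 cells counted in the well; inconclusive means wells under 500 cells, flagged as cytotoxic or low count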
Autophagy HCS: autophagy modulation, high-content screen. MEF GFP-LC3 puncta imaging; test concentration mostly 10 µM. actives 0.98% (n = 190,000). AID 463193. calls only at 10 µM (by protocol);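 active means percentage of spot-positive cells more than 3 SD above its plate mean, without a fluorescence outlier flag or 80% toxicity; inconclusive means no clear call, values can overlap the other calls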;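 further: spot-positive cell cutoff set from DMSO-treated cells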
ABCB1 inh: human ABCB1 inhibition, ABCG2 as counter-screen; P08183; CCRF-Adr cells, JC-1 efflux, flow cytometry; inhibition, % at 6.6 µM; actives 0.067% (n = 190,000); AID 1326; in the data active means inhibition above about 40%;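 further: 0% = vehicle and 100% = reference inhibitor; higher value means more JC-1 retained so stronger ABCB1 efflux block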
ROMK hit retest: human ROMK channel modulation, retest confirmation; shares compounds with ROMK mod; ROMK thallium flux, fluorescence ratio; stronger effect = lower value; normalized thallium flux (F/F0 slope) at 10 µM; actives 54% (n = 3,000); AID 1917;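 active means Flux at 10 µM at least 3 SD below or above vehicle control mean in one or both replicates; inconclusive means no clear call, values can overlap the other calls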
The depositor's hits bear a star; i = inactive; ? = inconclusive; / = not tested or not shown; + = active, no number; [ ] = dose if it differs, or a comment.

SMILES | ROMK mod | ABCG2 block | sdo1 growth | Ins promoter up | Autophagy HCS | ABCB1 inh | ROMK hit retest
O=C(CN1CCc2ccccc21)NC(=O)NCc1ccccc1 | -0.458 | 1.7 | / | -0.1 | i | 0.5 | /
COCCCNC(=O)/C(C#N)=C/c1ccc(F)cc1 | -3.87* | 4.6 | / | -0.26 | i | 0.0 | 0.0522*
CNC(=S)NNS(=O)(=O)c1ccc(OC)cc1OC | 0.328 | 0.3 | / | 0.91 | i | -0.3 | /
O=C(Nc1ccc2c(c1)OCCO2)c1cc(-c2ccccc2)nc2ccccc12 | / | 0.7 | 0.03 | -0.87 | i | 0.3 | /
Cc1[nH]c2ccccc2c1CN1CCN(c2ccccn2)CC1 | -3.67* | / | / | -0.64 | / | / | 0.0648*
CCC(=O)c1ccc(OCC(=O)NCCc2ccccn2)cc1 | 0.718 | 6.8 | / | -0.34 | i | 1.2 | /
CCOC(=O)c1c(C)oc2c1c(C=NCc1ccccn1)c(O)c1ccccc12 | / | 68.5 | -0.95 | 0.19 | i | 9.2 | 0.0638*
COc1cc(C(=O)Nc2ccc3oc(-c4cccnc4)nc3c2)cc(OC)c1OC | -0.756 | 0.9 | / | -0.61 | i | 0.1 | 0.0791
CC(=O)Nc1ccc(S(=O)(=O)N[C@@H](C)C(=O)OCc2cc([N+](=O)[O-])cc3c2OCOC3)cc1 | / | / | / | -0.89 | / | / | /
Cn1c(-c2ccc3c(c2)OCO3)cnc1NCc1ccccc1 | / | 3.9 | -0.92 | -0.59 | i | 0.7 | /
O=C(O)CCN1C(=O)/C(=C\c2cccc(OCC(=O)Nc3ccc(Cl)cc3)c2)SC1=S | / | / | / | 1.05 | / | / | 0.0527*
Cc1ccc(N2NC(=O)/C(=C\c3cc4c(cc3[N+](=O)[O-])OCO4)C2=O)cc1C | -4.93* | -17.3 | -0.15 | -0.11 | i | -4.8 | 0.0481*
C#CCOC(=O)CCCC(=O)NCCCCCCCC | -0.498 | 3.4 | / | 0.29 | i | 0.0 | /
Cc1ccc(C2CC(c3cccs3)=NN2C(=O)c2ccco2)o1 (stereo not drawn) | -5.54* | -2.3 | / | -0.68 | i | 0.4 | ?
CCn1c(SCCOc2ccc(OC)cc2)nnc1C(CO)NC(=O)c1ccc(OC)cc1 (stereo not drawn) | / | 23.6 | -0.18 | / | i | 4.3 | /
CNc1ccccc1C(=O)OC | / | / | / | 0.77 | / | / | 0.0814
CCCOc1ccc(/C=N\NC(=O)CCc2n[nH]c(=O)[nH]c2=O)cc1OC | 3.38* | 1.7 | / | -0.25 | i | 0.9 | 0.0894
COc1ccc(Cl)cc1NC(=O)C(C)N(C)Cc1ccc(C(F)(F)F)cc1 (stereo not drawn) | / | 14.2 | -0.29 | -0.9 | i | 1.8 | /
N#CC1=C(N)NC(SCc2ccc(Cl)cc2)=C(C#N)C12CCCCC2 | -0.851 | 0.0 | -0.96 | / | i | -0.4 | 0.0622*
CC(=O)c1sc2nc(-c3cccs3)ccc2c1N | -1.71 | -5.5 | -0.66 | 0.14 | i | -1.4 | /
Cc1ccc2c(c1)c1c3n2CCCNC3CCC1 (stereo not drawn) | -2.09* | 2.6 | -0.02 | ? | i | 0.4 | 0.0604*
Cc1cccc(OCC(=O)Nc2ccccc2C(=O)N2CCOCC2)c1 | 3.09* | -1.2 | 0.96 | -0.09 | i | 0.3 | ?
C=CCNCCCCOc1ccccc1-c1ccccc1 | -3.03* | 12.3 | 1.37 | 0.02 | i | 1.6 | 0.0621*
O=C(C1CCN(CC2CC=CCC2)CC1)N(CCc1ccccc1)Cc1ccccc1 (stereo not drawn) | -2.78* | 0.4 | -0.98 | -0.3 | i | 0.7 | 0.064*
O=[N+]([O-])c1ccc(S(=O)(=O)CC(CN2CCCCC2)N2CCCCC2)cc1 (stereo not drawn) | -4.77* | -2.9 | / | -0.44 | i | -0.9 | 0.0529*
SMILES | ROMK mod | ABCG2 block | sdo1 growth | Ins promoter up | Autophagy HCS | ABCB1 inh | ROMK hit retest
O=C(c1ccc(Oc2ccccc2)cc1)C1CCCN(C(=O)c2cnccn2)C1 (stereo not drawn) | / | / | / | -0.07 | / | / | /
COc1cc([N+](=O)[O-])c(C(=O)N2CCOCC2)c([N+](=O)[O-])c1 | -0.49 | 18.4 | -0.19 | -0.11 | i | 8.1 | /
COc1ccc(-n2c(SCc3nnc(-c4ccccc4)o3)nnc2-c2ccccc2)cc1 | / | 2.2 | -0.75 | -0.25 | i | 1.1 | 0.0642*
O=C(Nc1ccc(S(=O)(=O)Nc2ccc(F)cc2)cc1)c1ccc(CN2CCOCC2)cc1 | -3.38* | 2.5 | / | 0.17 | i | 0.3 | ?
COc1ccc(N=Nc2n(C)c3ccccc3[n+]2C)cc1 | / | / | / | -1.06 | / | / | /
CNc1c([N+](=O)[O-])cnn1-c1cccc(Cl)n1 | -0.0134 | 0.2 | / | 1.19 | i | 0.2 | /
O=C(c1cccc2ccccc12)N1CCN(CC2CC=CCC2)CC1 (stereo not drawn) | -2.64* | 2.4 | 0.58 | -1.76 | i | 0.6 | 0.0586*
CCn1c(C)cs/c1=N\C(=S)Nc1ccccc1C | 3.23* | 6.5 | -0.79 | -0.39 | i | -0.1 | 0.0696
COc1ccc(NC(=O)/C(Cl)=C(/Cl)S(=O)(=O)Cc2ccc(C)cc2)cn1 | -3.78* | 0.1 | -2.68 | -2.34 | i | 0.1 | ?
O=C(COC(=O)c1ccc(O)cc1)NCCCc1ccccc1 | -0.339 | 5.5 | / | -0.63 | i | 0.3 | /
O=C(CSC1=NCCN1)NC(c1ccccc1)c1ccccc1 | -1.14 | 7.9 | / | / | i | -0.1 | /
CCOc1cc(N2CCOCC2)c(OCC)cc1NC(=O)CN1C(=O)C2C3C=CC(C3)C2C1=O (stereo not drawn) | 1.55 | 4.7 | / | -0.14 | i | 0.1 | /
OC(CNCCCCNCC(O)C(F)(F)F)C(F)(F)F (stereo not drawn) | 2.67* | -0.3 | / | -0.05 | i | 0.3 | 0.0804
O=C(CCCn1c(=O)[nH]c2cc(Cl)ccc2c1=O)NCCCN1CCCC1 | -0.18 | 2.0 | 1.38 | -0.96 | i | 0.5 | /
COc1ccc(C(=O)CNc2ccc(C)cc2C)cc1 | -0.994 | / | / | / | / | / | /
O=C(Nc1cccnc1)c1cccc(S(=O)(=O)N2CCc3ccccc32)c1 | -1.03 | 3.0 | / | 0.12 | i | 0.9 | /
CC1=CC(C)(C)N(C(=O)CN2C(=O)c3ccccc3C2=O)c2ccccc21 | / | 1.8 | -1.24 | -0.26 | i | 0.4 | /
N=c1oc2ccc3ccccc3c2cc1-c1nc(-c2ccccc2)cs1 | / | -4.0 | -0.67 | / | i | 1.1 | 0.0485*
Cc1nc(SCc2ccc(Cl)cc2)ncc1C(=O)O | 0.374 | 11.2 | / | 0.8 | i | 1.3 | /
COc1ccc(-c2noc(CSc3nnc(-c4ccncc4)n3-c3ccc(F)cc3)n2)cc1OC | / | 4.5 | -0.02 | 0.02 | i | 2.1 | 0.0819
COc1cc(NC(=O)COc2ccc(-n3cnnn3)cc2)c(OC)cc1Cl | / | 13.4 | -0.71 | 0.13 | i | 0.3 | 0.0872
c1cc2c3c(cccc3c1)NC1(CCCCCC1)N2 | / | -0.5 | -0.51 | -4.13 | i | 0.0 | /
Nc1nc(NCc2ccco2)nc(N2CCCCCC2)c1[N+](=O)[O-] | / | -0.4 | -0.85 | -0.19 | i | 0.0 | 0.0622*
